Test [1] can be described thus: OD615 S. cerevisiae growth inhibition, permissive medium, pilot counter-assay, permissive growth control for S. cerevisiae lifespan shortening project (AID 705). Conditions: OD615, 24 h, at 10 µM, hits give high values. An outline of the steps: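 System – S. cerevisiae with engineered DeaD lifespan system · Buffer or medium – SC raffinose/galactose permissive medium · Schedule – cells pre-grown 4 h, then 24 h compound exposure, 30 °C humidified · Technique – culture turbidity as optical density at 615 nm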

The nature of test [2]: Restrictive medium S. cerevisiae growth inhibition, OD615, pilot screen of yeast lifespan reduction project, restrictive growth control (AID 706;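 active = growth inhibition above a set limit, 3 SD over mean compound inhibition, in both replicates, cut at about 43% in these data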;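 note: modified DeaD lifespan yeast strain shifted to restrictive glucose medium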). Conditions: OD615, 48 h, at 10 µM, hits give high values. An outline of the steps:
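Material: engineered S. cerevisiae DeaD strain / Medium: glucose-based CSMM-D restrictive medium / Compound: single dose of 10 µM compound final, 0.25% DMSO / Timing: 4 h pre-incubation, 48 h exposure at 30 °C / Technique: OD615 absorbance reading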

The nature of test [3]: viability gain of MRP-1-high H69AR cells under doxorubicin, pilot screen, MRP-1 activator project, CellTiter-Glo, duplicate (AID 807;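 active = viability increase at or above a cutoff of the median across tested compounds plus 3 SD, cut at about 8.5% in these data, passing the limit was not always enough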;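 note: compound pretreatment 18-22 h then 72 h combined with doxorubicin; 0% = doxorubicin alone and 100% = vehicle without doxorubicin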). To be noted: H69AR viability with doxorubicin, CellTiter-Glo luminescence; at 10 µM; hits give high values.
Test [4] can be described thus: growth suppression of beta-catenin knockout HCT116, pilot screen, human colon tumor cells (AID 823;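 active = cell viability at or below a set limit in both duplicate runs, the limit being the all-compound median minus 4 SD, cut at about 23% in these data, passing the limit was not always enough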;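 note: 0% = wells killed by 20 µM Hyamine and 100% = untreated DMSO cell wells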). Conditions: CellTiter-Glo, 60 h, at 10 µM, hits give low values. (In general: Cellular ATP, detected with luciferase, serves as a proxy for viable cell number.)
The nature of test [5]: growth suppression of PTEN-deleted HCT116, pilot screen, cell-based, HCT116 clonal line, CellTiter-Glo (AID 824;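 active = viability at or below 27.92% in each of two runs, the all-compound median minus 4 SD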;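 note: 0% = 20 µM Hyamine control and 100% = vehicle cell control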). Conditions: 60 h, at 10 µM, hits give low values.
Test [6] in a line: inhibitors of the yeast RAM network, pilot screen, dse1pr::URA3 reporter, 5-FOA selection (AID 869;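 active = inhibition over a set limit, the all-compound mean plus 3 SD, in both replicate runs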;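 note: 0% = DMSO wells with no growth and 100% = 10 µM 1-NA-PP1 with full growth; RAM network block rescues cells from 5-FOA so hits raise OD615 growth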). To be noted: S. cerevisiae dse1pr::URA3 5-FOA growth, OD615, 2 d; at 10 µM; hits give high values; strain carries analog-sensitive mutant Cbk1 kinase.
Test [7] is described as follows: RAM signaling pathway blockade in yeast – S. cerevisiae, Pdr1DBD-CYC8 efflux-inhibited sensitized strain, primary screen (AID 1298;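 active = RAM network inhibition above 8.4% in each of two replicates, 3 SD over the compound average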;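 note: 0% = DMSO untreated cells without growth and 100% = 10 µM 1-NA-PP1 full growth; higher means more yeast growth rescued from 5-FOA killing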). To be noted: S. cerevisiae cbk1-as DSE1-URA3 strain, 5-FOA growth OD615, 2 d; at 50 µM; hits give high values.

Unmarked numbers belong to inactive results. Records with an inconclusive call do not appear. Active and inactive are the calls of the source.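 Rule for the calls, unless noted: active = growth inhibition above 25% in both replicates, a cutoff set 3 SD above the mean; inconclusive = above 25% in only one replicate; inactive = the rest.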

With `COc1ccccc1CNc1ncnc2c1cnn2-c1ccccc1`, the growth inhibition in test [1] was -13.5%; in test [2], -7.05%. In addition, in test [3], the viability increase is -4.76%. Further, the viability is 74.2% in test [4] and 79% in test [5]. In addition, in test [6], the inhibition is 0.575%. Also, in test [7], the RAM network inhibition is 0.57%.
Consider `O=C(Nc1ccc(N2CCOCC2)cc1)NC1CCCCC1`, for which the values for the growth inhibition in test [1] and in test [2] were -0.89% and 1.07%, respectively. The viability increase in test [3] is -1.27%. For the same molecule, the viability was 103% in test [4] and 101% in test [5]. Besides, the inhibition in test [6] was -0.22%. In addition, the RAM network inhibition in test [7] was 9.28%.
Regarding `Cn1c2c(c(=O)n(C)c1=O)C(c1cc3c(cc1Br)OCO3)CC(=O)N2` (stereo unspecified), the growth inhibition in test [1] is -4.86%; in test [2] it was -4.15%. The viability increase in test [3] was -0.66%. Besides, the viability in test [4] is 105%; in test [5], 99%. The inhibition in test [6] is -0.625%. Also, the RAM network inhibition in test [7] is 4.1%.
On to `O=C(O)C1CCCN1S(=O)(=O)c1ccc(Cl)c(Cl)c1` (stereo unspecified), for which the growth inhibition in test [1] is -5.33%; in test [2], -3.77%. In test [3], the viability increase is -1.74%. The viability in test [4] was 98.6%; in test [5], 106%. Moreover, the inhibition in test [6] is -0.11%. Moreover, in test [7], the RAM network inhibition was 1.89%.
As for `CCOC(=O)c1sc(N)nc1-c1ccccc1`, the results for the growth inhibition in test [1] and in test [2] were -5.04% and 1.07%, respectively. Also, the viability increase in test [3] was -2.29%. The viability was 101% in test [4] and 94.5% in test [5]. In test [6], the inhibition was 2.48%. For the same molecule, the RAM network inhibition in test [7] is -2.06%.
For the molecule `CCCc1n[nH]c2c1C(=O)C(C(=O)OC)C(C)(C)C2` (stereo unspecified), the results for the growth inhibition in test [1] and in test [2] were -12.6% and -12.8%, respectively. Besides, in test [3], the viability increase was -3.14%. Further, the viability in test [4] was 95.9%; in test [5] it was 95.8%. Also, in test [6], the inhibition is 1.14%. Besides, the RAM network inhibition in test [7] was 4.78%.
As to `Cc1onc(-c2ccccc2Cl)c1C(=O)Nc1ccccc1C(N)=O`, the growth inhibition was -9.31% in test [1] and -29.5% in test [2]. Further, in test [3], the viability increase was -3.08%. Further, the viability is 90.2% in test [4] and 85.5% in test [5]. Moreover, the inhibition in test [6] was 0.895%. The RAM network inhibition in test [7] was 0.67%.
With `CCN(CC)c1ccc(NC(=O)CSc2nc(C)cc(=O)[nH]2)cc1`, the growth inhibition in test [1] is -5.01%; in test [2], 1.71%. The viability increase in test [3] was -0.69%. The values for the viability in test [4] and in test [5] were 95.7% and 95.4%, respectively. In addition, the inhibition in test [6] was 0.125%. Moreover, the RAM network inhibition in test [7] is 5.74%.
On to `CC(/C=C/c1ccccc1)=N/O`, for which the growth inhibition in test [1] was -2.33%; in test [2], 2.71%. In addition, in test [3], the viability increase was 0.26%. Moreover, the viability is 98.3% in test [4] and 106% in test [5]. Also, the inhibition in test [6] is -0.595%. Besides, the RAM network inhibition in test [7] is 4.55%.
As to `O=C(Nc1nccs1)c1ccc(Cl)s1`, the growth inhibition in test [1] was -0.705%; in test [2], 4.79%. Also, the viability increase in test [3] was 1.01%. For the same molecule, the viability is 96.3% in test [4] and 94.9% in test [5]. Besides, in test [6], the inhibition is -0.025%. For the same molecule, the RAM network inhibition in test [7] is -1.54%.
`COc1ccc(-c2nc(CS(=O)CC(=O)NCc3cccnc3)c(C)o2)cc1OC` (stereo unspecified): the figures for the growth inhibition in test [1] and in test [2] were -1.92% and -2.94%, respectively. Further, in test [3], the viability increase was -2.64%. Moreover, the viability in test [4] is 99.5%; in test [5], 94.8%. In test [6], the inhibition is 1.42%. Further, the RAM network inhibition in test [7] was 0.68%.
In the case of `C=CC1C(N2CCOCC2)C(C)(C)S1(=O)=O` (stereo unspecified), the growth inhibition in test [1] was 4.78%; in test [2], 5.46%. For the same molecule, the viability increase in test [3] was -1.46%. Besides, the viability in test [4] was 102%; in test [5], 101%. Besides, the inhibition in test [6] is 1.38%. In addition, the RAM network inhibition in test [7] is -0.28%.
For the molecule `CC(=O)c1cccc(NC(=O)c2cc3ccccn3n2)c1`, the values for the growth inhibition in test [1] and in test [2] were -5.62% and 4.32%, respectively. Also, the viability increase in test [3] was -2.31%. The viability is 99% in test [4] and 95.8% in test [5]. Moreover, the inhibition in test [6] was 0.705%. For the same molecule, the RAM network inhibition in test [7] is -0.31%.
As to `COC(=O)c1ccc(CSc2nc3c(c(=O)n2-c2ccc(F)cc2)SCC3)o1`, the growth inhibition in test [1] is -7.83%; in test [2], -16.6%. For the same molecule, the viability increase in test [3] was -3.02%. For the same molecule, the viability in test [4] is 83.7%; in test [5], 81.3%. Also, in test [6], the inhibition is 1.3%. Moreover, the RAM network inhibition in test [7] is 1.52%.
`COc1ccc(NC(C)=O)cc1NC(=O)CSc1nnc(-c2ccncc2)n1C`: the growth inhibition was -5.57% in test [1] and -7.07% in test [2]. Besides, the viability increase in test [3] is -1.99%. The viability is 96.6% in test [4] and 106% in test [5]. The inhibition in test [6] is 0.24%. Moreover, the RAM network inhibition in test [7] is 0.2%.
Take `COc1cccc(C(=O)Nc2ccc(S(=O)(=O)Nc3onc(C)c3C)cc2)c1`: the growth inhibition was -9.3% in test [1] and -14.8% in test [2]. Also, the viability increase in test [3] is 0.25%. The viability in test [4] is 96.1%; in test [5], 97.9%. Moreover, in test [6], the inhibition was 1.99%. For the same molecule, the RAM network inhibition in test [7] is 7.93%.
Consider `N#Cc1ccc(NC(=O)Nc2ccc(Cl)cc2)cc1`, for which the growth inhibition in test [1] is 3.13%; in test [2], -4.69%. Besides, the viability increase in test [3] was -7.91%. For the same molecule, the viability in test [4] was 6.71% (active); in test [5], 7.35% (active). Also, the inhibition in test [6] is 1.34%. Moreover, in test [7], the RAM network inhibition is 1.44%.
Consider `CCSc1nnc2c(n1)OC(c1ccc(C(=O)O)cc1)N(C(C)=O)c1ccccc1-2` (stereo unspecified), for which the results for the growth inhibition in test [1] and in test [2] were -10.1% and -2.9%, respectively. The viability increase in test [3] was -1.34%. In addition, the viability is 107% in test [4] and 100% in test [5]. Also, in test [6], the inhibition is 1.66%. The RAM network inhibition in test [7] is 2.35%.

What is called viability is a read-out of living cells in per cent, often relative to untreated cells. The inhibition is the drop in the measured response relative to a control, in per cent.
